From ChEMBL document CHEMBL1926621, “New potent 5-HT(2A) receptor ligands containing an N'-cyanopicolinamidine nucleus: Synthesis and in vitro pharmacological evaluation” (Eur J Med Chem, 2012)

Tests used:
[1] = molecular target: T1, 5-hydroxytryptamine receptor 2C (Rattus norvegicus, UniProt P08909); experiment: Displacement of [3H]mesulergine from Sprague-Dawley rat brain cortex serotonin 5-HT2C receptor after 15 mins by liquid scintillation counting in presence of 5-HT2A blocker, spiperone
T1 sequence (P08909 whole entry): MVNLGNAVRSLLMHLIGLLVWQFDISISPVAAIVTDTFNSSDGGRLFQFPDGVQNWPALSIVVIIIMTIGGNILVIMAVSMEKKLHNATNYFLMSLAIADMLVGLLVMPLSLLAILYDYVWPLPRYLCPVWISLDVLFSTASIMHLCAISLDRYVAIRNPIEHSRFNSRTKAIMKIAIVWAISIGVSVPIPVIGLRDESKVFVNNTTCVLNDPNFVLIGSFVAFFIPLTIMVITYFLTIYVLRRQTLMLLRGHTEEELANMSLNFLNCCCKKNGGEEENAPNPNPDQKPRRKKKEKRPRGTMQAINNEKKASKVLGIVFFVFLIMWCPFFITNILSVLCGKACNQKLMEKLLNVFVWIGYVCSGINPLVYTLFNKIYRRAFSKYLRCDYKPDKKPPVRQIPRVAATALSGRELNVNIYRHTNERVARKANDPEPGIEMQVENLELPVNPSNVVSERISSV
Summary of the method: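 Male Sprague-Dawley rat frontal cortex membranes (Tris-HCl/EDTA/MgCl2 pH 7.4, ascorbate, pargyline). 100 nM spiperone in all tubes to block 5-HT2A sites. Mianserin defined nonspecific binding. 15 min at 37 °C, PEI-soaked glass fibre filtration. Six compound concentrations in triplicate. Ki by Cheng-Prusoff.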

[2] = molecular target: 5-hydroxytryptamine receptor 2A (Rattus norvegicus, UniProt P14842); experiment: Displacement of [3H]ketanserin from Sprague-Dawley rat brain cortex serotonin 5-HT2A receptor after 15 mins by liquid scintillation counting
Chain of 5-hydroxytryptamine receptor 2A (P14842 whole entry): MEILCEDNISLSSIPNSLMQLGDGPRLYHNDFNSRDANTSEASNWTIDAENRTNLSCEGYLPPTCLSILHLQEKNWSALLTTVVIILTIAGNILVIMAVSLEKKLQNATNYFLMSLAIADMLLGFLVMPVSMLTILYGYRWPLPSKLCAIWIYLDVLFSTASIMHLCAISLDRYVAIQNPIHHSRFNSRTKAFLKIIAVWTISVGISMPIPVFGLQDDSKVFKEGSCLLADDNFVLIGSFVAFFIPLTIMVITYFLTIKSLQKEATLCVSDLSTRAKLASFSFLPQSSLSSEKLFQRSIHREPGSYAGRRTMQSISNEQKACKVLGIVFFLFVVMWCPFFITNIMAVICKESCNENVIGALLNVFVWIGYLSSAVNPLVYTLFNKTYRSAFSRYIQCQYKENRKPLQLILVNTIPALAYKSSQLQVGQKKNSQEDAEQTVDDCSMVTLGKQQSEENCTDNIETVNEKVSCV
Summary of the method: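 Male Sprague-Dawley rat frontal cortex membranes in 50 mM Tris-HCl, 0.5 mM EDTA, 10 mM MgCl2 pH 7.4, with 0.1% ascorbate and pargyline. 0.4 nM [3H]ketanserin, 5 mg wet tissue, 15 min at 37 °C. Filtered on PEI-soaked glass fibre. Six compound concentrations in triplicate. IC50 converted to Ki by Cheng-Prusoff.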

[3] = molecular target: T2, 5-hydroxytryptamine receptor 1A (Rattus norvegicus, UniProt P19327); experiment: Displacement of [3H]-8-OH-DPAT from Sprague-Dawley rat brain cortex serotonin 5-HT1A receptor after 30 mins by liquid scintillation counting
T2 sequence (P19327 whole entry): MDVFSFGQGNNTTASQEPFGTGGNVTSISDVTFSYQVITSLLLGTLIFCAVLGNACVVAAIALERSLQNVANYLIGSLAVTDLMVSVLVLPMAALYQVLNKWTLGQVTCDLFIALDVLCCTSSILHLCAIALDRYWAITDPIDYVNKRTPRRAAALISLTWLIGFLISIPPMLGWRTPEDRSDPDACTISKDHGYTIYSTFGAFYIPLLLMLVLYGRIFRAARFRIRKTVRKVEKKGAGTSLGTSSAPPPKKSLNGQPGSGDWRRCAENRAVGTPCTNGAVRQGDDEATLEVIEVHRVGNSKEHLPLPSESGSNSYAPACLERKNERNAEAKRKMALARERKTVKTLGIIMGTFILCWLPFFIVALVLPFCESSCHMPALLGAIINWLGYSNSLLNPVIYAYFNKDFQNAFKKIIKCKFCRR
Summary of the method: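 Male Sprague-Dawley rat (180-220 g) cerebral cortex homogenized in 50 mM Tris-HCl pH 7.7, spun 50,000 g. [3H]-8-OH-DPAT 0.1 nM final, 30 min at 37 °C, GF/B filtration. Test compounds in ethanol or 5% DMSO, six concentrations in triplicate. IC50 by curve fitting, Ki by Cheng-Prusoff using Scatchard-derived KD.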

D(1A) dopamine receptor = D(1A) dopamine receptor (Rattus norvegicus, UniProt P18901); experiment: Displacement of [3H]SCH-23390 from rat corpora striatum dopamine D1 receptor after 15 mins by liquid scintillation counting
Chain of D(1A) dopamine receptor (P18901 whole entry): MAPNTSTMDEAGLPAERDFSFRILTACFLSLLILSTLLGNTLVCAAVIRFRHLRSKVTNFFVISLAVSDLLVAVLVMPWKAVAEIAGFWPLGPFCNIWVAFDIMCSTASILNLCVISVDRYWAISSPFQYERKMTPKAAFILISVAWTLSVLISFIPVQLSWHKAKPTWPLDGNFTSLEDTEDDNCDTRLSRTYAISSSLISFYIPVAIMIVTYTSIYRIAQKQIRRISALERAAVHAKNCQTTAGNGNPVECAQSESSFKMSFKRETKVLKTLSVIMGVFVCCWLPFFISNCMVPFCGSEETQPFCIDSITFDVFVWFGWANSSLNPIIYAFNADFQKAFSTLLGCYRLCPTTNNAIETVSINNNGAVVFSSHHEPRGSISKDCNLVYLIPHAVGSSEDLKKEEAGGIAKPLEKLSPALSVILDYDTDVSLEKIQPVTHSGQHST
Summary of the method: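 Rat corpora striata homogenized in 50 mM Tris-HCl pH 7.7, spun twice at 50,000 g. Resuspended in Tris-HCl with NaCl, KCl, CaCl2, MgCl2, ascorbic acid and pargyline. 0.4 nM [3H]SCH-23390 final, 3 mg fresh tissue, 15 min at 37 °C. Nonspecific binding with piflutixol. Ki by Cheng-Prusoff from triplicate six-point curves.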

D(2) dopamine receptor = D(2) dopamine receptor (Rattus norvegicus, UniProt P61169); experiment: Displacement of [3H]spiperone from rat corpora striatum dopamine D2 receptor after 15 mins by liquid scintillation counting
Chain of D(2) dopamine receptor (P61169 whole entry): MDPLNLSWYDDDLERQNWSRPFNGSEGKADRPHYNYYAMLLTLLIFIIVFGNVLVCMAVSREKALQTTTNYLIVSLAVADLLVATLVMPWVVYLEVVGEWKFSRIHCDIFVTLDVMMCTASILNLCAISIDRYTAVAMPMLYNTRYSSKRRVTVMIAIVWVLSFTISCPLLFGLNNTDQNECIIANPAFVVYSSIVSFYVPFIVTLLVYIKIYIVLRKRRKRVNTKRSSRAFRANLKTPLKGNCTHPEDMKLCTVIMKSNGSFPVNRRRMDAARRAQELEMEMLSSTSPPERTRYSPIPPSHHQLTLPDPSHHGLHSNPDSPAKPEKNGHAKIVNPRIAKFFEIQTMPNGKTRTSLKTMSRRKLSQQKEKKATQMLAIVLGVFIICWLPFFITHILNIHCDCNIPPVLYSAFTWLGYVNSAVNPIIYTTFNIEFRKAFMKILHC
Summary of the method: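 Corpora striata membranes in Tris-HCl buffer containing NaCl, KCl, CaCl2, MgCl2, ascorbic acid and pargyline. [3H]spiperone 0.4 nM final, 3 mg fresh tissue, incubated 15 min at 37 °C. GF/B filtration, scintillation counting. Six concentrations in triplicate. IC50 converted to Ki via Cheng-Prusoff.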

[4] = molecular target: T3, Adrenergic receptor alpha-2 (Rattus norvegicus, UniProt P22086+P19328+P22909); experiment: Displacement of [3H]yohimbine from rat brain cortex adrenergic alpha2 receptor after 30 mins by liquid scintillation counting
T3 sequence (P22086 whole entry): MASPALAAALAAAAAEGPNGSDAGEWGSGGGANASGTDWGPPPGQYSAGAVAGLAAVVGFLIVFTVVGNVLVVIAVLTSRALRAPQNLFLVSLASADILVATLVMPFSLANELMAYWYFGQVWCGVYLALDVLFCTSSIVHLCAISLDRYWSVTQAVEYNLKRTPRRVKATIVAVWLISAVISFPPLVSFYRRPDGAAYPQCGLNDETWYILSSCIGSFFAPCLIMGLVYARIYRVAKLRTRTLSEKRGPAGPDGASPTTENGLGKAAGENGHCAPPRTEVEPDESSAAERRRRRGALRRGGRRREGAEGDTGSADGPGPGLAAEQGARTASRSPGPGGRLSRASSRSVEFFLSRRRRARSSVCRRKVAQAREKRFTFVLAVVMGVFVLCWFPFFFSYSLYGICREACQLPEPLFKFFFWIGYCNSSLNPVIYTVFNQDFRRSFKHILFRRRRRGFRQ
T3 sequence (P19328 whole entry): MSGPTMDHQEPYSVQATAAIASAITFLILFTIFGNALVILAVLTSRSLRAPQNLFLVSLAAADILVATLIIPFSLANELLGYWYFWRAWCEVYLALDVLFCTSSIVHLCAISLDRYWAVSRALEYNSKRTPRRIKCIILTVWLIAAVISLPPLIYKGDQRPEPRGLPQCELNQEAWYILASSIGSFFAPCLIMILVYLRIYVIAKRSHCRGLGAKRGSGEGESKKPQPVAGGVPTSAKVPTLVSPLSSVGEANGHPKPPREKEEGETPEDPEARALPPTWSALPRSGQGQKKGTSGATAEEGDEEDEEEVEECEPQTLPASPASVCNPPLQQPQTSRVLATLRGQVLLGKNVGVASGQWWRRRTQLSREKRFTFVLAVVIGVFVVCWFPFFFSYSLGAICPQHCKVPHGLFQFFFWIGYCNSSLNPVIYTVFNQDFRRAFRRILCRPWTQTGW
T3 sequence (P22909 whole entry): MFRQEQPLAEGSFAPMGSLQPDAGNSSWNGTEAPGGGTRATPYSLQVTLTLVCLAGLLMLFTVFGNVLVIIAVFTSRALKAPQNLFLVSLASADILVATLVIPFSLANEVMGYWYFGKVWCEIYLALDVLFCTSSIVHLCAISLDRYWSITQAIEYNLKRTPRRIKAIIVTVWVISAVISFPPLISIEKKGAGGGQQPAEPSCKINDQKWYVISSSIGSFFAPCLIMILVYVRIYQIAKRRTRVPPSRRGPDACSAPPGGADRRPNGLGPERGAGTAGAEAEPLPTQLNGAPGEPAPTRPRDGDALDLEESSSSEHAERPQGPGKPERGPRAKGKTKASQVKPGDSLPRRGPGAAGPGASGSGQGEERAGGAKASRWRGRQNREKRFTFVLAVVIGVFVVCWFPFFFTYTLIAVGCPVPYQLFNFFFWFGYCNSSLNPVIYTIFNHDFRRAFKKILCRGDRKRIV
Summary of the method: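 Cortex homogenized in 5 mM Tris-HCl, 5 mM EDTA pH 7.3, spun three times at 50,000 g, resuspended in 50 mM Tris-HCl, 0.5 mM EDTA pH 7.5. [3H]yohimbine 1 nM final, 10 mg fresh tissue, 30 min at 25 °C. Phentolamine defined nonspecific binding. Ki by Cheng-Prusoff.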

[5] = molecular target: T4, Adrenergic receptor alpha-1 (Rattus norvegicus, UniProt P15823+P23944+P43140); experiment: Displacement of [3H]prazosin from rat brain cortex adrenergic alpha1 receptor after 30 mins by liquid scintillation counting
T4 sequence (P15823 whole entry): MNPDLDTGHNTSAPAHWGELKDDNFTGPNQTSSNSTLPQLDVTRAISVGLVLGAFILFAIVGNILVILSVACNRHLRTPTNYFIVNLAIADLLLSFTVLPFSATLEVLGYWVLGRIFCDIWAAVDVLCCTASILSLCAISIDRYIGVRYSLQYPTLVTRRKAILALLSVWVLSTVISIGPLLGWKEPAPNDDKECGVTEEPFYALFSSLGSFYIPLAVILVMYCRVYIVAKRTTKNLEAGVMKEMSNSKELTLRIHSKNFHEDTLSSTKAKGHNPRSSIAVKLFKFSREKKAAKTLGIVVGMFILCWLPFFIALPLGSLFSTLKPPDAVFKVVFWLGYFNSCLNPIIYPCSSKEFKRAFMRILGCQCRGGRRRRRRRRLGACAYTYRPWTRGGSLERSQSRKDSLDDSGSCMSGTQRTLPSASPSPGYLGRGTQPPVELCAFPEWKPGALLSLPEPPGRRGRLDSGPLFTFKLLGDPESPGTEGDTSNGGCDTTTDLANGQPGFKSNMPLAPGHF
T4 sequence (P23944 whole entry): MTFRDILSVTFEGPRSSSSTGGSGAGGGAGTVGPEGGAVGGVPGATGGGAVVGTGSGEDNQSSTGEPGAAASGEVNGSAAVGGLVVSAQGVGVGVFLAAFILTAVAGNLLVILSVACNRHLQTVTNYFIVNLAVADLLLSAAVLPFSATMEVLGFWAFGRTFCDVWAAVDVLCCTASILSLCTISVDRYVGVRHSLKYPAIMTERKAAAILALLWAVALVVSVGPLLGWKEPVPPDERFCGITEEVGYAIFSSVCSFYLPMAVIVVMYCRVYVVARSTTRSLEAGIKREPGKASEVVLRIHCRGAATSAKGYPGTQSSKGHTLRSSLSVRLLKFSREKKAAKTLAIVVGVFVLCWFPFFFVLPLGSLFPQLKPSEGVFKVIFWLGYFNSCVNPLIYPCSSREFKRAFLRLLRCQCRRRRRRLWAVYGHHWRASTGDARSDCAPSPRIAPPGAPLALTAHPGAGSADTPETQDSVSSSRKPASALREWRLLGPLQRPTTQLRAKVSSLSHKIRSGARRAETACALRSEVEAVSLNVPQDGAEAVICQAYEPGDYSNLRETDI
T4 sequence (P43140 whole entry): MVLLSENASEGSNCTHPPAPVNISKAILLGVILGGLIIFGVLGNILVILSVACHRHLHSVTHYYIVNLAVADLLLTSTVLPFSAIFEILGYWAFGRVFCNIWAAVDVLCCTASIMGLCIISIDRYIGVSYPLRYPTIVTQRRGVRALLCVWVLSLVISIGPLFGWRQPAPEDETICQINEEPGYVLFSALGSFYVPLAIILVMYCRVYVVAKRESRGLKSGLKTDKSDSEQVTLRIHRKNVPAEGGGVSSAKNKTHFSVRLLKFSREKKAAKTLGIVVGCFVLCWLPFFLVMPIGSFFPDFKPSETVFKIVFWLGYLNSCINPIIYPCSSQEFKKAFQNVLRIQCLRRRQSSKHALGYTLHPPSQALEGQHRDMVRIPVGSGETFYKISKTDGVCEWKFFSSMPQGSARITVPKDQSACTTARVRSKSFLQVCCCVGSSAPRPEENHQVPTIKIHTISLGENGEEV
Summary of the method: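 Brain cortex homogenized in 50 mM Tris-HCl pH 7.2, spun twice at 50,000 g, resuspended in Tris-HCl pH 7.4. 0.4 nM [3H]prazosin final, 10 mg fresh tissue, 30 min at 25 °C. Nonspecific binding with phentolamine. GF/B filtration. Ki by Cheng-Prusoff from six-point triplicate curves.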

| Compound | Ki ([1]; read-out: Ki) | Ki ([2]; read-out: Ki) | Ki ([3]; read-out: Ki) | Ki [1] | Ki [2] | Ki [3] | also measured |
| --- | --- | --- | --- | --- | --- | --- | --- |
| N#C/N=C(\NCCCN1CCN(Cc2ccc3c(c2)OCO3)CC1)c1ccccn1 | – | 51.8 nM | > 10000 nM | Not Active | – | – | Ki (D(1A) dopamine receptor): Not Active; Ki (D(2) dopamine receptor): Not Active; Ki [4]: 964 nM |
| COCCN1CCN(CCCN/C(=N\C#N)c2ccccn2)CC1 | 389 nM | – | – | – | Not Active | Not Active | – |
| N#C/N=C(\NCCCN1CCN(C(=O)c2ccco2)CC1)c1ccccn1 | – | 21.5 nM | > 10000 nM | Not Active | – | – | Ki (D(1A) dopamine receptor): Not Active; Ki (D(2) dopamine receptor): Not Active; Ki [4]: > 10000 nM |
| C=CCN1CCN(CCCN/C(=N\C#N)c2ccccn2)CC1 | > 10000 nM | – | – | – | Not Active | Not Active | – |
| N#CNC(=NCCCN1CCN(c2cccc(Cl)c2)CC1)c1ccccn1 | 3.28 nM | 0.000185 nM | 6.67 nM | – | – | – | IC50 [2]: 0.00025 nM; Ki (D(1A) dopamine receptor; read-out: Ki): > 10000 nM; Ki (D(2) dopamine receptor; read-out: Ki): > 10000 nM |
| CCOCCN1CCN(CCCN/C(=N\C#N)c2ccccn2)CC1 | 597 nM | – | – | – | Not Active | Not Active | – |

Now from value to compound, other results behind:

| Ki ([1]; read-out: Ki) | Ki ([2]; read-out: Ki) | Ki ([3]; read-out: Ki) | Ki [1] | Ki [2] | Ki [3] | Compound | also measured |
| --- | --- | --- | --- | --- | --- | --- | --- |
| 28.8 nM | 904 nM | > 10000 nM | – | – | – | N#C/N=C(\NCCCN1CCN(c2ccccc2C#N)CC1)c1ccccn1 | – |
| – | > 10000 nM | 0.0842 nM | Not Active | – | – | COc1ccc(N2CCN(CCCN/C(=N\C#N)c3ccccn3)CC2)cc1 | Ki (D(1A) dopamine receptor; read-out: Ki): > 10000 nM; Ki (D(2) dopamine receptor; read-out: Ki): > 10000 nM; Ki [5]: > 10000 nM |
| – | 27 nM | 170 nM | Not Active | – | – | N#C/N=C(\NCCCN1CCN(c2ccccc2Cl)CC1)c1ccccn1 | – |
